Converted amounts (≈) assume the structure as drawn. The source made the active and inactive calls. No cut-off for these calls is given here.
Tests used:
[1] = Selectivity ratio of cytotoxicity against human HaCaT cells to MIC for methicillin-resistant Staphylococcus aureus NRS123 (USA400); assay type: toxicity, cell-based
Staphylococcus aureus [2] = experiment: Antibacterial activity against methicillin-resistant Staphylococcus aureus NRS123 (USA400) infected in mouse J774 cells assessed as reduction in bacterial colony forming units at 16 ug/ml after 24 hrs relative to control; assay type: functional; parameters: scale not given: the % may be the effect or the level left
Method in brief: (§1)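 J774 macrophages in DMEM + 10% FBS, 37 °C, 5% CO2, infected with USA400 at MOI ~100:1; after 1 h, gentamicin (50 µg/mL) wash; agent at 16 µg/mL in triplicate; at time point, gentamicin wash, lysis in 0.1% Triton X-100, serial dilution, TSA plating 18-22 h at 37 °C; % CFU/mL reduction versus untreated; t-test.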

Staphylococcus aureus [3] = experiment: Selectivity ratio of MBC99.9 for methicillin-resistant Staphylococcus aureus USA300 NRS384 to MIC for methicillin-resistant Staphylococcus aureus USA300 NRS384; assay type: functional
[4] = Selectivity ratio of cytotoxicity against human HaCaT cells to MIC for methicillin-resistant Staphylococcus aureus USA300 NRS384; assay type: toxicity, cell-based
Staphylococcus aureus [5] = experiment: Potentiation of vancomycin-induced antibacterial activity against vancomycin-resistant Staphylococcus aureus isolate 10 assessed as vancomycin MIC after 20 to 22 hrs by broth microdilution assay (reference value: […]); assay type: functional
Staphylococcus aureus [6] = experiment: Selectivity ratio of MBC99.9 for methicillin-resistant Staphylococcus aureus USA100 NRS382 to MIC for methicillin-resistant Staphylococcus aureus USA100 NRS382; assay type: functional
Staphylococcus aureus [7] = experiment: Selectivity ratio of MBC99.9 for methicillin-resistant Staphylococcus aureus NRS123 (USA400) to MIC for methicillin-resistant Staphylococcus aureus NRS123 (USA400); assay type: functional
Staphylococcus aureus [8] = experiment: Selectivity ratio of MBC99.9 for methicillin-resistant Staphylococcus aureus USA200 NRS383 to MIC for methicillin-resistant Staphylococcus aureus USA200 NRS383; assay type: functional
Staphylococcus aureus [9] = experiment: Antibacterial activity against vancomycin-resistant Staphylococcus aureus isolate 10 after 20 hrs by broth microdilution assay; assay type: functional; conditions: isolate 10, 20 h
Staphylococcus aureus [10] = experiment: Antibacterial activity against methicillin-resistant Staphylococcus aureus USA300 NRS384 after 20 hrs by broth microdilution assay; assay type: functional; conditions: USA300 NRS384, 20 h
Staphylococcus aureus [11] = experiment: Bactericidal activity against methicillin-resistant Staphylococcus aureus USA300 NRS384 incubated for 20 hrs followed by replating on tryptic soy agar plates and further incubated for 18 hrs by broth microdilution assay; assay type: functional
Staphylococcus aureus [12] = experiment: Bactericidal activity against vancomycin-resistant Staphylococcus aureus isolate 10 incubated for 20 hrs followed by replating on tryptic soy agar plates and further incubated for 18 hrs by broth microdilution assay; assay type: functional
Method in brief: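 From MIC wells without visible growth, an aliquot was spotted onto Tryptic soy agar and incubated at 37 °C for at least 18 h; MBC = lowest concentration inhibiting 99.9% of bacterial growth.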

Staphylococcus aureus [13] = experiment: Antibacterial activity against vancomycin-resistant Staphylococcus aureus isolate 4 after 20 hrs by broth microdilution assay; assay type: functional; conditions: isolate 4, 20 h
Staphylococcus aureus [14] = experiment: Bactericidal activity against Staphylococcus aureus RN4220 NRS107 incubated for 20 hrs followed by replating on tryptic soy agar plates and further incubated for 18 hrs by broth microdilution assay; assay type: functional
[15] = Selectivity ratio of cytotoxicity against human HaCaT cells to MIC for methicillin-resistant Staphylococcus aureus USA200 NRS383; assay type: toxicity, cell-based
[16] = Half life in human liver microsomes in absence of NADPH by LC-MS/MS analysis; assay type: ADME, microsome
Method in brief: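 Human liver microsomes were incubated in duplicate at 37 °C in 100 mM potassium phosphate with 3 mM MgCl2, pH 7.4, without NADPH to detect NADPH-free degradation. Aliquots were taken at 0, 10, 20, 40 and 60 min and quenched in ice-cold methanol containing an internal standard, then held at least 10 min at -20 °C before water was added. Half-life was taken from compound depletion.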

Staphylococcus aureus [17] = experiment: Bactericidal activity against methicillin-resistant Staphylococcus aureus NRS123 (USA400) incubated for 20 hrs followed by replating on tryptic soy agar plates and further incubated for 18 hrs by broth microdilution assay; assay type: functional
[18] = Half life in human liver microsomes in presence of NADPH by LC-MS/MS analysis; assay type: ADME, microsome; conditions: microsomes
Method in brief: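 Human liver microsomal protein was incubated in duplicate at 37 °C in 100 mM potassium phosphate, 2 mM NADPH, 3 mM MgCl2, pH 7.4. Samples were taken at 0, 10, 20, 40 and 60 min and stopped with ice-cold methanol containing an internal standard. Half-life was derived from depletion. CLint = ln(2)/(T1/2 × microsomal protein concentration).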

Staphylococcus aureus [19] = experiment: Selectivity ratio of MBC99.9 for Staphylococcus aureus RN4220 NRS107 to MIC for Staphylococcus aureus RN4220 NRS107; assay type: functional
Staphylococcus aureus [20] = experiment: Bactericidal activity against methicillin-resistant Staphylococcus aureus NRS123 (USA400) assessed as time required for complete bacterial elimination by time-kill assay; assay type: functional
Staphylococcus aureus [21] = experiment: Inhibition of cell wall synthesis in Staphylococcus aureus RN4220 NRS107 assessed as UDP-N-acetylmuramyl pentapeptide formation at 10 times MIC incubated for 30 mins by HPLC-MS analysis; assay type: functional, organism-based
J774 = experiment: Cytotoxicity against mouse J774 cells assessed as reduction in cell viability up to 16 ug/ml after 2 hrs by MTS assay; assay type: cell-based; conditions: j774, 2 h
Method in brief: (§2)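 Cells were HaCaT keratinocytes or J774 murine macrophages, grown in DMEM with 10% FBS at 37 °C, 5% CO2. They were exposed in triplicate to 8, 16, 32 and 64 µg/mL for 2 h, with DMSO-matched controls. MTS was then added for 4 h and absorbance read at 490 nm. Viability is expressed as % of DMSO-treated cells, mean ± SD.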

Bacillus subtilis [22] = experiment: Inhibition of cell wall biosynthesis in Bacillus subtilis at 4 times MIC incubated for 2 hrs by SYTOX Green staining-based assay
Staphylococcus aureus [23] = experiment: Potentiation of vancomycin-induced antibacterial activity against vancomycin-resistant Staphylococcus aureus isolate 10 assessed as reduction in vancomycin MIC after 20 to 22 hrs by broth microdilution assay relative to vancomycin alone; assay type: functional
Staphylococcus aureus [24] = experiment: Bactericidal activity against methicillin-resistant Staphylococcus aureus USA100 NRS382 incubated for 20 hrs followed by replating on tryptic soy agar plates and further incubated for 18 hrs by broth microdilution assay; assay type: functional
Staphylococcus aureus [25] = experiment: Antibacterial activity against methicillin-resistant Staphylococcus aureus NRS123 (USA400) infected in mouse J774 cells assessed as reduction in bacterial colony forming units at 16 ug/ml after 4 hrs; assay type: functional, organism-based; method in brief: as §1
[26] = Selectivity ratio of cytotoxicity against human HaCaT cells to MIC for Staphylococcus aureus RN4220 NRS107; assay type: toxicity, cell-based
Staphylococcus aureus [27] = experiment: Bactericidal activity against vancomycin-resistant Staphylococcus aureus isolate 4 incubated for 20 hrs followed by replating on tryptic soy agar plates and further incubated for 18 hrs by broth microdilution assay; assay type: functional
Staphylococcus aureus [28] = experiment: Bactericidal activity against methicillin-resistant Staphylococcus aureus USA200 NRS383 incubated for 20 hrs followed by replating on tryptic soy agar plates and further incubated for 18 hrs by broth microdilution assay; assay type: functional
Bacillus subtilis [29] = experiment: Inhibition of cell wall biosynthesis in Bacillus subtilis assessed as induction of formation of misshapen cells at 3.5 ug/ml incubated for 2 hrs in presence of osmotic stabilising agent MSM by FM-4-64 staining based assay; assay type: functional, organism-based
Method in brief: (§3)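 B. subtilis grown in LB at 37 °C to OD600 ~0.2, then treated with or without the osmotic stabiliser MSM for 2 h; stained with FM 4-64 (1 µg/mL, membranes), DAPI (1 µg/mL, DNA) and SYTOX Green (1 µg/mL, lysis); imaged by deconvolution fluorescence microscopy.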

HaCaT = experiment: Cytotoxicity against human HaCaT cells assessed as reduction in cell viability up to 32 ug/ml after 2 hrs by MTS assay; assay type: cell-based; method in brief: as §2
[30] = Selectivity ratio of cytotoxicity against human HaCaT cells to MIC for methicillin-resistant Staphylococcus aureus USA100 NRS382; assay type: toxicity, cell-based
Staphylococcus aureus [31] = experiment: Antibacterial activity against methicillin-resistant Staphylococcus aureus USA300 NRS384 infected in Caenorhabditis elegans AU37 assessed as reduction in bacterial burden at 20 ug/ml after 18 hrs by microscopic analysis relative to vancomycin; assay type: functional
Staphylococcus aureus [32] = experiment: Antibacterial activity against methicillin-resistant Staphylococcus aureus USA300 NRS384 infected in Caenorhabditis elegans AU37 assessed as reduction in bacterial burden at 20 ug/ml after 18 hrs by microscopic analysis; assay type: functional; parameters: scale not given: the % may be the effect or the level left
Bacillus subtilis [33] = experiment: Inhibition of cell wall biosynthesis in Bacillus subtilis assessed as induction of small bulges formation at 3.5 ug/ml incubated for 2 hrs in presence of osmotic stabilising agent MSM by FM-4-64 staining based assay; assay type: functional, organism-based; method in brief: as §3

## Cc1nc(-c2ccc3ccccc3c2)sc1-c1cnc(NC(=N)N)s1
[1]
  selectivity ratio: 4 to 16
Staphylococcus aureus [2]
  Activity: 81%
Staphylococcus aureus [3]
  selectivity ratio: 1
[4]
  selectivity ratio: 4 to 16
Staphylococcus aureus [5]
  MIC: 1 µg/mL
Staphylococcus aureus [6]
  selectivity ratio: 2
Staphylococcus aureus [7]
  selectivity ratio: 2
Staphylococcus aureus [8]
  selectivity ratio: 1
Staphylococcus aureus [9]
  MIC: 4 µg/mL (≈ 10.9 µM)
Staphylococcus aureus [10]
  MIC: 4 µg/mL (≈ 10.9 µM)
Staphylococcus aureus [11]
  MBC: 4 µg/mL (≈ 10.9 µM)
Staphylococcus aureus [12]
  MBC: 4 µg/mL (≈ 10.9 µM)
Staphylococcus aureus [13]
  MIC: 4 µg/mL (≈ 10.9 µM)
Staphylococcus aureus [14]
  MBC: 4 µg/mL (≈ 10.9 µM)
[15]
  selectivity ratio: 4 to 16
[16]
  t1/2: > 240 min
Staphylococcus aureus [17]
  MBC: 4 µg/mL (≈ 10.9 µM)
[18]
  t1/2: 134 min
Staphylococcus aureus [19]
  selectivity ratio: 2
Staphylococcus aureus [20]
  Time: <=4 hr
Staphylococcus aureus [21]
  inhibition: Active
J774
  Activity: Non-Toxic
Bacillus subtilis [22]
  inhibition: Active
Staphylococcus aureus [23]
  fold change (FC): 512
Staphylococcus aureus [24]
  MBC: 2 µg/mL (≈ 5.47 µM)
Staphylococcus aureus [25]
  Activity: inactive
[26]
  selectivity ratio: 4 to 16
Staphylococcus aureus [27]
  MBC: 4 µg/mL (≈ 10.9 µM)
Staphylococcus aureus [28]
  MBC: 2 µg/mL (≈ 5.47 µM)
Bacillus subtilis [29]
  inhibition: Active
HaCaT
  Activity: Non-Toxic
[30]
  selectivity ratio: 4 to 16
Staphylococcus aureus [31]
  fold change (FC): 3
Staphylococcus aureus [32]
  Activity: 30%
Bacillus subtilis [33]
  inhibition: Active
